From PubChem BioAssay
This is a sample that favours compounds with a hit; in the whole collection about 4.6% have one here.
OX1R antag-1 – antagonists of human orexin 1 receptor (OX1R); OX1R-expressing cells, FRET antagonist read-out; O43613; hit rate 1.8% among 330,000; AID 485270; inhibition, % at 6.6 µM; in the data active = inhibition mostly above about 38%, no sharp cut-off; inactive = mostly below about 40%;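 note: 0% = agonist challenge alone and 100% = reference antagonist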
GPR7 antagonist – human neuropeptides B/W receptor 1 antagonism. GPR7-expressing cells, fluorescence antagonist assay. inhibition, % at 4.4 µM. hit rate 1.1% among 290,000. AID 1861; in the data active = inhibition above about 16%, passing the limit was not always enough;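 note: cells stimulated with the agonist NPW; 0% = agonist with vehicle and 100% = vehicle without agonist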
TAAR1 agonist – agonists of human TAAR1 | Q96RJ0 | CHO RD-HGA16 TAAR1, Fluo-8 calcium fluorescence; vehicle wells 0%, saturating PEA agonist 100% | activation, % at 3 µM | hit rate 0.99% among 360,000 | AID 624467;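 active = activation above the mean activation of all test compounds in the run plus 3 SD, cut at about 38% in these data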
Target sequence (Q96RJ0 whole entry, looked up): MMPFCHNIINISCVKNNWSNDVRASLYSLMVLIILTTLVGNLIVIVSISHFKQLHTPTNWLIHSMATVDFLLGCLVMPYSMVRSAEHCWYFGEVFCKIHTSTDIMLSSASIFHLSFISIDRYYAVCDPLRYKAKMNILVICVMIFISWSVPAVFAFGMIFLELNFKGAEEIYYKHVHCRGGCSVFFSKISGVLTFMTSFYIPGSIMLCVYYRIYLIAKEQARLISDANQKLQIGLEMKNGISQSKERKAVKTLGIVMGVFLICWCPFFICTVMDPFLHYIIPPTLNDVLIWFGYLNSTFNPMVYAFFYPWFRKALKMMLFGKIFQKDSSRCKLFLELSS
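test system = CHO RD-HGA16 cells carrying human TAAR1 plus Gα16 | schedule = 17-24 h seeding, 75 min 37 °C dye, 30 min RT | compound dosing = 3 µM single concentration | control set = DMSO and PEA EC100 | replicates = n 1 | signal = Fluo-8 fluorescence, 5 s baseline then 140 s kinetic read | measure = percent activation vs PEA EC100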
CHO parental Ca – signal in parental CHO cells, OX1R antagonist counter-screen; parental CHO-K1, ATP-induced calcium, Fluo-8 fluorescence; inhibition, % at 5.6 µM; hit rate 0.63% among 330,000; AID 463079;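 active = inhibition above that plate's mean sample inhibition plus 3 SD, cut at about 26% in these data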;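 note: 0% = ATP-challenged DMSO wells and 100% = DMSO wells without ATP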
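Measured by: calcium-sensitive Fluo-8 fluorescence / Test system: CHO parental line / Controls: ATP-challenged DMSO wells low, unchallenged DMSO wells high / Measure: % inhibition / Compound: single nominal dose of 5.6 µM per compound / Replicates: single well per compound, no replicates / Reagent: ATP as calcium-mobilizing challenge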
TAAR1 antagonist – antagonists of human TAAR1. CHO RD-HGA16 TAAR1, Fluo-8 calcium fluorescence, antagonist. inhibition, % at 3 µM. hit rate 1.5% among 360,000. Q96RJ0;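 active = inhibition above a per-plate cutoff, the mean inhibition of test compounds on that plate plus 3 SD, cut at about 49% in these data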;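 note: 0% = DMSO plus EC80 beta-PEA response and 100% = DMSO alone without agonist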
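Material: RD-HGA16 CHO cells with stable hTAAR1 and Gα16; Dosing: single nominal final test compound concentration of 3 µM; Schedule: seeding 17-24 h prior, 75-min 37 °C, 30-min RT dye loading; Detection: kinetic Fluo-8 calcium fluorescence measurement; Measure: % inhibition from peak post-agonist over basal fluorescence ratio; Benchmarks: vehicle and agonist controls.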
OX1R antag-2 – human HCRTR1 antagonism. O43613. CHO/OX1R cells, Fluo-8 calcium fluorescence, orexin A. inhibition, % at 5 µM. hit rate 0.43% among 330,000. AID 434989;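 active = inhibition above its plate's threshold, mean inhibition of all tested compounds on the plate plus 3 SD, cut at about 37% in these data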;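 note: 0% = orexin A challenge wells and 100% = SB-334867-A antagonist wells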
nonsel antag count – nonselective antagonism, TAAR1 counter-screen | inhibition, % at 3 µM | shares compounds with TAAR1 antagonist | counterscreen cell line, calcium fluorescence, antagonist mode | hit rate 77% among 2,400 | AID 651780; in the data active = inhibition above about 22%;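 note: CHO-Ga16 host cells stimulated with ATP at an EC80 level; 0% = agonist EC80 plus vehicle and 100% = vehicle without agonist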
TAAR1 ant conf – confirmation of human TAAR1 antagonists | TAAR1-expressing cells, fluorescence antagonist read-out | hit rate 40% among 2,400 | inhibition, % at 3 µM | shares compounds with TAAR1 antagonist; in the data active = inhibition above about 49%;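 note: CHO-Ga16 host cells challenged with agonist PEA near its EC80; 0% = agonist at EC80 plus vehicle and 100% = vehicle with no agonist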
Ga16 ag counter – nonselective Ga16 agonism, counter-screen | shares compounds with TAAR1 antagonist | AID 651953 | activation, % at 3 µM | Ga16-expressing cells, calcium fluorescence, agonist counterscreen | hit rate 18% among 2,400; in the data active = activation above about 12%;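 note: 0% = vehicle wells and 100% = saturating stimulus response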
TAAR1 ag count – counter-screen for human TAAR1 antagonists: TAAR1 agonists; AID 651955; shares compounds with TAAR1 antagonist; hTAAR1 cell line, fluorescence activation, agonist mode; activation, % at 3 µM; hit rate 2% among 2,400; in the data active = activation above about 37%;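 note: CHO cells stably expressing TAAR1 with calcium dye readout; 0% = DMSO vehicle and 100% = full agonist response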
An asterisk follows results filed as active; . = not tested or not shown.

SMILES	OX1R antag-1	GPR7 antagonist	TAAR1 agonist	CHO parental Ca	TAAR1 antagonist	OX1R antag-2	nonsel antag count	TAAR1 ant conf	Ga16 ag counter	TAAR1 ag count
O=C(CCN1C(=O)C2C3C=CC(C3)C2C1=O)NCCc1ccccc1 (stereo not given)	13	-4	12	-1	52*	-7	8	52*	5	17
CC(C)Cn1nc(C(=O)Nc2cccc(C(=O)NC3CC3)c2)c2ccccc2c1=O	9	.	6	-18	6	-16	.	.	.	.
Cc1c(C(=O)Nc2nnc(C3CC3)s2)oc2ccccc12	29	.	19	-16	10	-12	.	.	.	.
O=C(Nc1ccc(C(=O)O)cc1)/C(=C\C=C\c1ccccc1)NC(=O)c1ccccc1Cl	32	-9	3	-13	58*	1	23*	30	6	6
CCc1nc2ccc(C(=O)NCc3ccc4c(c3)OCO4)cn2c1N(C)CCC(C)C	.	.	5	.	67*	.	7	27	5	7
CCOc1ccccc1N1CCN(C(=O)c2cc(S(=O)(=O)N(C)C)ccc2N2CCCC2)CC1	-1	.	19	-13	57*	-27	20	47	9	9
CC[N+](CC)(CC)CCOc1ccc(/C=C/c2ccccc2)cc1	13	.	15	3	-2	1	.	.	.	.
CCCCN(Cc1cc2ccccc2[nH]c1=O)S(=O)(=O)c1ccc(C)cc1	4	-13	0	-15	63*	-31	14	38	6	12
CCOCCCNC(=O)C(c1ccc(C)cc1)N(Cc1cccs1)C(=O)c1ccccn1 (stereo not given)	10	-15	18	-14	61*	-4	30*	55*	12*	13
Cc1[nH]c2ccccc2c1C(=O)COC(=O)C1CC(=O)N(Cc2ccccc2)C1 (stereo not given)	32	13	26	-14	70*	-12	31*	53*	13*	13
CC(=O)c1cc(Cl)ccc1OCc1cccc(S(=O)(=O)N2CCOCC2)c1	30	.	14	15	91*	-2	35*	55*	13*	9
CCC(C)c1ccc(NC(=O)COc2c(F)c(F)c(C(F)(F)F)c(F)c2F)cc1 (stereo not given)	11	-13	1	-1	51*	-32	14	17	1	2
Cc1cc(C)c(Cn2cnc(-c3ccc([N+](=O)[O-])cc3)c2)c(C)c1	15	-9	9	-13	-27	24	.	.	.	.
O=C(NCCC(=O)N1CCN(c2ccc(F)cc2)CC1)c1ccco1	.	.	1	.	-5	.	.	.	.	.
O=c1c2ccccc2sc2ccc(C#CC3(O)CCCCC3)cc12	41	.	7	-24	33	-9	.	.	.	.
COCCN(C(=O)COC(=O)Cc1ccc(Cl)cc1Cl)c1c(N)n(Cc2ccccc2)c(=O)[nH]c1=O	17	.	1	2	-34	-15	.	.	.	.
O=C(c1nn2c(C(F)(F)F)cc(-c3ccccc3)nc2c1Cl)N1CCOCC1	7	-8	2	-14	-18	-29	.	.	.	.
N#CCc1ccccc1C(=O)OCC(=O)N(Cc1ccccc1)Cc1ccccc1	0	.	14	0	64*	5	29*	51*	6	4
Cc1ccc(S(=O)(=O)NC(CC(C)C)C(=O)Oc2ccc3c4c(c(=O)oc3c2)CCC4)cc1 (stereo not given)	15	-2	10	-22	67*	-18	26*	45	6	4
COc1ccc(C)cc1-n1nnnc1SCc1nc2ccccc2s1	43	3	16	-8	54*	-17	27*	27	6	3
